The values below come from PubChem BioAssay.

Experiment [1] in a line: inhibitors of TNFa-induced NFkB p65 translocation, primary screen, imaging, HUVEC, MLSMR starter and 10KST1 sets (AID 438;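 active = inhibition above 20% together with a positive visual image hit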;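 also: compound added about 3h40 before a 20 min TNFalpha stimulation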;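 as to inhibition: signal is the nuclear over cytoplasmic p65 intensity ratio per well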). Particulars: HUVEC TNFa-induced p65 nuclear translocation; cell count: measured here: nuclei count (cytotoxicity indicator), at 2.08 µM; inhibition: at 2 µM, stronger effect = higher value, 0% TNFa-plus-vehicle, 100% no-TNFa wells.
The nature of experiment [2]: inhibitors of mutant huntingtin aggregation, primary screen, imaging, exon1htt(103Q)mCFP cells, high-content imaging (AID 483;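 active = visual image review flags a hit and inhibition of aggregation exceeds 20%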;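 also: compound exposure lasted 3 days before fixation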;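 as to nuclei count: percent of the per-plate median nuclei count of sample wells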). Particulars: exon1htt(103Q)mCFP cell line, aggregate imaging, at 2 µM; inhibition of aggregation: stronger effect = higher value; nuclei count: measured here: cell count, toxicity.
Experiment [3] in a line: inhibitors of E-selectin induction by TNFa, primary screen, imaging, HUVEC, immunofluorescence, MLSMR starter and 10KST1 sets (AID 487;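 active = visually confirmed hit in the image check and inhibition above 20%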;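 as to inhibition: signal is fraction of cell area covered by stained E-selectin grains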;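 as to nuclei count: 100% = median nuclei count of all wells on the same plate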). The following applies: HUVEC TNFalpha-induced E-selectin immunofluorescence imaging, at 2 µM; inhibition: stronger effect = higher value; nuclei count: measured here: cell number, toxicity.
For experiment [4], the target named is Voltage-gated potassium channel subunit beta-2 (Rattus norvegicus) (UniProt P62483). The experiment can be described thus: KvBeta enzyme negative modulators, primary screen, biochemical, NADPH fluorescence (AID 622;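 active = fluorescence slope higher than the sample average by over 3 SD, cut at about -0.22 in these data, passing the limit was not always enough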;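 also: slope of raw intensity against log time taken from 70 to 1610 s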). The following applies: recombinant KvBeta, 4-cyanobenzaldehyde reduction, at 10 µM, stronger effect = higher value.
Experiment [5] has the same target. The experiment in a line: KvBeta positive modulators, primary screen, biochemical, NADPH fluorescence (AID 623).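 Also: fluorescence intensity change per second fitted from 20 to 320 s.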 The following applies: Recombinant KvBeta, NADPH fluorescence decrease slope, 10 min; at 10 µM; stronger effect = lower value.
Experiment [6] has as its target Muscarinic acetylcholine receptor M4 (Homo sapiens) (UniProt P08173). The experiment can be described thus: compounds altering M4/GIRK thallium flux, either direction, primary screen, M4 allosteric agonist project, cell-based, HEK293 M4/GIRK, BTC-AM (AID 625;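 active = fluorescence slope after compound addition differing from the mean of all tested samples at 99.7% confidence, mostly higher but some lower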;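 also: thallium influx through GIRK channels coupled to M4 in HEK293 cells with BTC-AM dye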). The following applies: at 10 µM, actives lie on both sides. The method, boiled down:
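Material – HEK293 cells with M4 receptor and GIRK channels · Buffer or medium – pH 7.3 thallium assay buffer · Doses – one dose, 10 µM final · Timing – cells overnight at 37 °C, BTC-AM loading 1 h, reads 2 min total · Measured by – kinetic fluorescence with BTC-AM dye · Controls – carbachol and DMSO controls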

The nature of experiment [7]: inhibitors of Sendai virus-induced IRF3 signaling, primary screen, TLR/RLR signaling modifier project, cell-based, Sendai virus stimulus, luciferase, 10K MLSCN set (AID 602276;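 active = inhibition at or above 50% at 10 µM; inactive = inhibition below 50%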;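 also: firefly luciferase from ISG56 promoter only with Renilla not read in this screen; 0% = Sendai virus plus DMSO and 100% = medium plus DMSO without virus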). Particulars: HEK293 RL24 IRF3 luciferase reporter, at 10 µM, stronger effect = higher value.
Experiment [8] in a line: inhibitors of poly I:C-induced TLR3 signaling, primary screen, cell-based, poly I:C stimulus, luciferase, 10K MLSCN set (AID 602277;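 active = inhibition of the reporter signal at or above 50%; inactive = inhibition below 50%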). Particulars: HEK293-TLR3 RL24 IRF3 luciferase reporter, at 10 µM, stronger effect = higher value.

Each structure is given as a SMILES string. Active and inactive are the calls of the source.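 The calls were made as follows, unless noted: active = NADPH fluorescence slope more negative than the mean of all samples by about 3 SD, 99.7% confidence; inactive = the rest.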

Sequence of Muscarinic acetylcholine receptor M4 (Homo sapiens) (P08173 whole entry, looked up): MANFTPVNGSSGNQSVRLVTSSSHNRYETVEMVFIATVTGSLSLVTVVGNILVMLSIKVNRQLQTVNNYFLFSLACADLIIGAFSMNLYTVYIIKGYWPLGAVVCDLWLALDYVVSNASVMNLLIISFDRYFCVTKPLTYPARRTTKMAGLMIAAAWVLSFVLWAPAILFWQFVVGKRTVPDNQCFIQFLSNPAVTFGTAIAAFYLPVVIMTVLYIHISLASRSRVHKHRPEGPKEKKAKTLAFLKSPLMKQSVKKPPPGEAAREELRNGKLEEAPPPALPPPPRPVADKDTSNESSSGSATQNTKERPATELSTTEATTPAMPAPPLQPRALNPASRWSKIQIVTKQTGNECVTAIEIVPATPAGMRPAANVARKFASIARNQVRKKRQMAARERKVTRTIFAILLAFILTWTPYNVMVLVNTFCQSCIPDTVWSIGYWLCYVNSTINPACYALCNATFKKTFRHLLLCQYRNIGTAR
Sequence of Voltage-gated potassium channel subunit beta-2 (Rattus norvegicus) (P62483 whole entry, looked up): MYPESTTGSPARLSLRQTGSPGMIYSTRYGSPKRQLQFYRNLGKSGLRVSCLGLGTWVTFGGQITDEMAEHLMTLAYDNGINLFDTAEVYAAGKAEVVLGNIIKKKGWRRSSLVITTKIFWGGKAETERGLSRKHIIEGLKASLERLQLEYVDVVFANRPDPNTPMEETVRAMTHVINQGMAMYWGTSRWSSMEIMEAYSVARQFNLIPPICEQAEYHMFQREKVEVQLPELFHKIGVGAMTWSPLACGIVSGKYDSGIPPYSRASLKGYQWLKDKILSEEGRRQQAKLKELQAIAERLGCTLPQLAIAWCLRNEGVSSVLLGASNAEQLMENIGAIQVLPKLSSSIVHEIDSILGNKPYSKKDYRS

Usually inhibition stands for the drop in the measured response relative to a control, in per cent. For `Cc1cc(C)nc(SCc2nnc(SCc3ccccc3Cl)o2)n1`, in experiment [1], the cell count amounted to 428. Further, the inhibition in experiment [1] is -8.3% (inactive); in experiment [3] it was -33.4% (inactive); in experiment [7], 6.47% (inactive); in experiment [8] it was 0.418% (inactive). Besides, in experiment [2], the inhibition of aggregation is 16.9% (inactive). The nuclei count in experiment [2] was found to be 110%; in experiment [3], 98.3%. Moreover, the fluorescence slope in experiment [4] is -0.468 (inactive); in experiment [6], 0.00428 (inactive). Further, the NADPH fluorescence slope in experiment [5] is -0.000278 (inactive).
For `CCOC(=O)c1ccc(-c2c(C(=O)OCC)oc3cc(O)c(CC)cc3c2=O)o1`, the cell count in experiment [1] was determined as 676. The inhibition in experiment [1] was 6.9% (inactive); in experiment [3] it was -22.1% (inactive); in experiment [7], 15.3% (inactive); in experiment [8] it was 7.61% (inactive). In addition, the inhibition of aggregation in experiment [2] is 10.3% (inactive). The nuclei count in experiment [2] turned out to be 104%; in experiment [3], 100%. Also, the figures for the fluorescence slope in experiment [4] and in experiment [6] were -0.602 (inactive) and 0.00385 (inactive), respectively. The NADPH fluorescence slope in experiment [5] is -2.5e-05 (inactive).
For `Cc1ccc(C2CC(c3cccc(Br)c3)Nc3nnnn32)cc1` (centres undefined), in experiment [1], the cell count was 460. For the same molecule, the inhibition in experiment [1] is -10% (inactive); in experiment [3] it was -1.3% (inactive); in experiment [7], 25.2% (inactive); in experiment [8], 26% (inactive). Besides, the inhibition of aggregation in experiment [2] is -4.9% (inactive). The nuclei count is 90.9% in experiment [2] and 79.9% in experiment [3]. Also, the fluorescence slope in experiment [4] is -0.579 (inactive); in experiment [6], 0.00604 (inactive). The NADPH fluorescence slope in experiment [5] was 1.4e-05 (inactive).
With `Cc1cc(C(=O)Nc2cc(C)n(Cc3ccc(Cl)cc3)n2)no1`, the cell count in experiment [1] came out at 240. In addition, the inhibition in experiment [1] was 9.5% (inactive); in experiment [3] it was -39.5% (inactive); in experiment [7], -11.3% (inactive); in experiment [8], -27.1% (inactive). In experiment [2], the inhibition of aggregation was -10.6% (inactive). In addition, the nuclei count amounted to 98.8% in experiment [2] and 88.4% in experiment [3]. The fluorescence slope in experiment [4] was -0.483 (inactive); in experiment [6], 0.0053 (inactive). Besides, in experiment [5], the NADPH fluorescence slope was -1.4e-05 (inactive).
As to `Cc1nc(NCCNC(=O)c2ccco2)c2c(C)c(C)sc2n1`, in experiment [1], the cell count came to 803. Besides, the inhibition in experiment [1] was -4.2% (inactive); in experiment [3], -34.1% (inactive); in experiment [7] it was 12.1% (inactive); in experiment [8], 6.83% (inactive). In experiment [2], the inhibition of aggregation was -8.7% (inactive). Further, the results for the nuclei count in experiment [2] and in experiment [3] were 136% and 117%, respectively. Moreover, the fluorescence slope in experiment [4] was -0.548 (inactive); in experiment [6] it was 0.00498 (inactive). Besides, the NADPH fluorescence slope in experiment [5] is 1.6e-05 (inactive).
Regarding `CCC(c1nnc(SCC(=O)NCC2CCCO2)n1Cc1ccccc1)N(C)C` (centres undefined), the cell count in experiment [1] worked out at 414. In addition, the inhibition in experiment [1] is -5.7% (inactive); in experiment [3], -136% (inactive); in experiment [7], 21% (inactive); in experiment [8], 25.8% (inactive). In addition, the inhibition of aggregation in experiment [2] was 0.8% (inactive). Moreover, the nuclei count in experiment [2] was found to be 52.5%; in experiment [3], 110%. The fluorescence slope is -0.508 (inactive) in experiment [4] and 0.00548 (inactive) in experiment [6]. In experiment [5], the NADPH fluorescence slope was -2.1e-05 (inactive).
For the molecule `O=C(CN1CCN(c2ncc(C(F)(F)F)cc2Cl)CC1)Nc1ccc2c(c1)OCO2`, in experiment [1], the cell count was 407. The inhibition in experiment [1] was -5.7% (inactive); in experiment [3], -11.6% (inactive); in experiment [7], 7.72% (inactive); in experiment [8], 11.6% (inactive). For the same molecule, in experiment [2], the inhibition of aggregation was 4.8% (inactive). Moreover, the nuclei count in experiment [2] is 106%; in experiment [3], 104%. In addition, the fluorescence slope in experiment [4] is -0.559 (inactive); in experiment [6], 0.00584 (inactive). Besides, the NADPH fluorescence slope in experiment [5] is -4.3e-05 (inactive).
As for `Cc1cc(-c2ccccc2)nc2cc(C(N)=O)nn12`, the cell count in experiment [1] amounted to 331. Besides, the inhibition was -5.5% (inactive) in experiment [1], -129% (inactive) in experiment [3], 15.9% (inactive) in experiment [7] and 13.7% (inactive) in experiment [8]. Further, the inhibition of aggregation in experiment [2] is 14.7% (inactive). The nuclei count in experiment [2] is 86.6%; in experiment [3], 116%. Further, the fluorescence slope in experiment [4] was -0.424 (inactive); in experiment [6], 0.0052 (inactive). For the same molecule, in experiment [5], the NADPH fluorescence slope is -2.5e-05 (inactive).
On to `O=C(CN1C(=O)COc2ccccc21)NCCCN1CCc2ccccc2C1`, for which the cell count in experiment [1] came out at 698. The inhibition is -5.4% (inactive) in experiment [1], -13.4% (inactive) in experiment [3], 11.3% (inactive) in experiment [7] and 33.1% (inactive) in experiment [8]. In addition, in experiment [2], the inhibition of aggregation was -7.3% (inactive). Also, the nuclei count in experiment [2] and in experiment [3] was 106% in each case. Also, the fluorescence slope is -0.625 (inactive) in experiment [4] and 0.00746 (inactive) in experiment [6]. For the same molecule, the NADPH fluorescence slope in experiment [5] was 1.2e-05 (inactive).
On to `CCc1ccc2nc(NC(=O)CSCc3c(C)noc3C)sc2c1`, for which the cell count in experiment [1] worked out at 416. In addition, the inhibition in experiment [1] was -2% (inactive); in experiment [3], -87.1% (inactive); in experiment [7], -52.6% (inactive); in experiment [8], -109% (inactive). The inhibition of aggregation in experiment [2] was -12.1% (inactive). In addition, the nuclei count in experiment [2] stood at 105%; in experiment [3] it was 112%. Also, the figures for the fluorescence slope in experiment [4] and in experiment [6] were -0.463 (inactive) and 0.00795 (inactive), respectively. Moreover, the NADPH fluorescence slope in experiment [5] is 1.1e-05 (inactive).
For the molecule `O=C(c1ccco1)N1CCN(CC(=O)N(C2CCCCC2)C2CCS(=O)(=O)C2)CC1` (centres undefined), the cell count in experiment [1] came to 311. Also, the inhibition was -5.7% (inactive) in experiment [1], -28.9% (inactive) in experiment [3], 7.31% (inactive) in experiment [7] and 12.1% (inactive) in experiment [8]. For the same molecule, the inhibition of aggregation in experiment [2] was -12.8% (inactive). In addition, the nuclei count came out at 75.5% in experiment [2] and 110% in experiment [3]. In addition, the fluorescence slope is -0.565 (inactive) in experiment [4] and 0.00633 (inactive) in experiment [6]. For the same molecule, in experiment [5], the NADPH fluorescence slope is -5.3e-05 (inactive).
For the molecule `CCOc1ccc2[nH]c(=O)c(CN(Cc3ccccc3)C(=O)N3CCCC3)cc2c1`, the cell count in experiment [1] is 497. Also, the inhibition is -14.1% (inactive) in experiment [1], 54.1% (inactive) in experiment [3], 10.6% (inactive) in experiment [7] and 25.9% (inactive) in experiment [8]. In addition, in experiment [2], the inhibition of aggregation was 14.8% (inactive). Also, the nuclei count in experiment [2] was 67.9%; in experiment [3] it was 48.2%. Moreover, the figures for the fluorescence slope in experiment [4] and in experiment [6] were -0.475 (inactive) and 0.00557 (inactive), respectively. For the same molecule, the NADPH fluorescence slope in experiment [5] was 6.7e-06 (inactive).
Regarding `CCOC(=O)/C=C(\C)Sc1cc(=O)oc2ccccc12`, the cell count in experiment [1] came to 571. The inhibition in experiment [1] is 18.4% (inactive); in experiment [3] it was -103% (inactive); in experiment [7] it was 25.8% (inactive); in experiment [8], 47.5% (inactive). In experiment [2], the inhibition of aggregation was -8.4% (inactive). For the same molecule, the nuclei count in experiment [2] stood at 93.3%; in experiment [3], 126%. The fluorescence slope was -0.549 (inactive) in experiment [4] and 0.00418 (inactive) in experiment [6]. Also, the NADPH fluorescence slope in experiment [5] is -6e-05 (inactive).
Regarding `Cc1ccc2nc(CSc3nnc(-c4ccco4)n3-c3ccccc3)cc(=O)n2c1`, in experiment [1], the cell count stood at 509. Besides, the inhibition is -7.8% (inactive) in experiment [1], -175% (inactive) in experiment [3], -11% (inactive) in experiment [7] and -20% (inactive) in experiment [8]. Moreover, in experiment [2], the inhibition of aggregation was -2% (inactive). Besides, the nuclei count was 115% in experiment [2] and 201% in experiment [3]. For the same molecule, the results for the fluorescence slope in experiment [4] and in experiment [6] were -0.567 (inactive) and 0.00636 (inactive), respectively. Also, the NADPH fluorescence slope in experiment [5] was -1.2e-06 (inactive).
